pIC50: −log10 of the molar value.
Biological target: P2Y purinoceptor 12 (Homo sapiens, UniProt Q9H244)
Test: Displacement of [3H]-2-methyl-thio-adenosine 5'-diphosphate from human recombinant P2Y12 expressed in CHO cell membranes by scintillation counting method
Conditions: not given; call rule not given here
Procedure, shortened: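 CHO cells expressing recombinant P2Y₁₂ receptors, incubated with tritium-labeled 2-methyl-thio-adenosine 5'-diphosphate plus test compound; IC₅₀ from displacement curves, each point in triplicate; reference compound run with every compound set, and set re-analyzed if its IC₅₀ fell outside pre-set 95% confidence interval.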

Sequence of P2Y purinoceptor 12 (Q9H244 whole entry): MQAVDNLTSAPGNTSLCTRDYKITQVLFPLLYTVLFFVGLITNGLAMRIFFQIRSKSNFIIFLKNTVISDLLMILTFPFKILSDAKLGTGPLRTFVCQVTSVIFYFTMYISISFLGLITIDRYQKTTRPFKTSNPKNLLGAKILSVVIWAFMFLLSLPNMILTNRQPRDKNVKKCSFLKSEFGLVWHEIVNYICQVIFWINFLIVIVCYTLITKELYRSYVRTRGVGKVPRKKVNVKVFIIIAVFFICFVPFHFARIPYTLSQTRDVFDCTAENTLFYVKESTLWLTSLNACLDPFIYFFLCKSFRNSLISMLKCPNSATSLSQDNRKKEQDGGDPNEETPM

SMILES	pIC50
CCOC(=O)N1CCN(C(=O)[C@H](CCC(=O)O)NC(=O)c2cc(C(C)(C)C)nc(-c3ccccc3)n2)CC1	7.44
CCOC(=O)N1CCN(C(=O)[C@H](CCC(=O)O)NC(=O)c2cc(NC(=O)c3ccccc3)nc(-c3ccccc3)n2)CC1	6.75
CCCCOC(=O)N1CCN(C(=O)[C@H](CCC(=O)O)NC(=O)c2cc(N3CC[C@H](OC)C3)nc(-c3ccccc3)n2)CC1	8.52

Tested on: Platelet
Test: Inhibition of ADP-induced platelet aggregation in human platelet rich plasma assessed as remaining activity at 500 nM by in-vitro light transmission aggregometry assay
Type: functional
Conditions: not given
Procedure, shortened: (§1)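 Light transmission aggregometry in human platelet-rich plasma; compound incubated, aggregation triggered with 3 µM ADP; remaining activity (RA) recorded at a single compound level (1000, 500 or 100 nM).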

SMILES	Activity [%]
CCOC(=O)N1CCN(C(=O)[C@H](CCC(=O)O)NC(=O)c2cc(C(C)(C)C)nc(-c3ccccc3)n2)CC1	>60
CCOC(=O)N1CCN(C(=O)[C@H](CCC(=O)O)NC(=O)c2cc(NC(=O)c3ccccc3)nc(-c3ccccc3)n2)CC1	>60

Tested on: Platelet
Test: Inhibition of ADP-induced platelet aggregation in human platelet rich plasma assessed as remaining activity at 1000 nM by in-vitro light transmission aggregometry assay
Type: functional
Conditions: not given
Procedure, shortened: as §1

SMILES	Activity [%]
CCOC(=O)N1CCN(C(=O)[C@H](CCC(=O)O)NC(=O)c2cc(C(C)(C)C)nc(-c3ccccc3)n2)CC1	>30
CCOC(=O)N1CCN(C(=O)[C@H](CCC(=O)O)NC(=O)c2cc(NC(=O)c3ccccc3)nc(-c3ccccc3)n2)CC1	>30

Tested on: Platelet
Test: Inhibition of ADP-induced platelet aggregation in human platelet rich plasma by in-vitro light transmission aggregometry assay
Type: functional
Conditions: Homo sapiens, Platelet, Plasma
Procedure, shortened: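 Human platelet-rich plasma incubated with compound, aggregation induced by 3 µM ADP and read by light transmission aggregometry; IC₅₀ derived from concentration–response curve.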

SMILES	pIC50
CCOC(=O)N1CCN(C(=O)[C@H](CCC(=O)O)NC(=O)c2cc(C(C)(C)C)nc(-c3ccccc3)n2)CC1	5.69
CCCCOC(=O)N1CCN(C(=O)[C@H](CCC(=O)O)NC(=O)c2cc(N3CC[C@H](OC)C3)nc(-c3ccccc3)n2)CC1	7.68

Tested on: not listed separately
Test: Potency shift, ratio of IC50 for inhibition of ADP-induced platelet aggregation in human platelet rich plasma to IC50 for displacement of [3H]-2-methyl-thio-adenosine 5'-diphosphate from human recombinant P2Y12 expressed in CHO cell membranes
Conditions: not given

SMILES	Ratio IC50
CCOC(=O)N1CCN(C(=O)[C@H](CCC(=O)O)NC(=O)c2cc(C(C)(C)C)nc(-c3ccccc3)n2)CC1	57
CCCCOC(=O)N1CCN(C(=O)[C@H](CCC(=O)O)NC(=O)c2cc(N3CC[C@H](OC)C3)nc(-c3ccccc3)n2)CC1	7

Tested on: not listed separately
Test: Solubility in neutral pH
Type: physicochemical
Conditions: not given

SMILES	solubility
CCOC(=O)N1CCN(C(=O)[C@H](CCC(=O)O)NC(=O)c2cc(C(C)(C)C)nc(-c3ccccc3)n2)CC1	soluble
CCOC(=O)N1CCN(C(=O)[C@H](CCC(=O)O)NC(=O)c2cc(NC(=O)c3ccccc3)nc(-c3ccccc3)n2)CC1	soluble
CCCCOC(=O)N1CCN(C(=O)[C@H](CCC(=O)O)NC(=O)c2cc(N3CC[C@H](OC)C3)nc(-c3ccccc3)n2)CC1	soluble

Tested on: not listed separately
Test: Solubility in basic pH
Type: physicochemical
Conditions: not given

SMILES	solubility
CCOC(=O)N1CCN(C(=O)[C@H](CCC(=O)O)NC(=O)c2cc(C(C)(C)C)nc(-c3ccccc3)n2)CC1	soluble
CCOC(=O)N1CCN(C(=O)[C@H](CCC(=O)O)NC(=O)c2cc(NC(=O)c3ccccc3)nc(-c3ccccc3)n2)CC1	soluble
CCCCOC(=O)N1CCN(C(=O)[C@H](CCC(=O)O)NC(=O)c2cc(N3CC[C@H](OC)C3)nc(-c3ccccc3)n2)CC1	soluble

Biological target: T1, Cytochrome P450 3A4 (Homo sapiens, UniProt P08684)
Test: Inhibition of CYP3A4 in human liver microsomes assessed as reduction in midazolam 1'-hydroxylation
Type: ADME
Conditions: not given

T1 sequence (P08684 whole entry): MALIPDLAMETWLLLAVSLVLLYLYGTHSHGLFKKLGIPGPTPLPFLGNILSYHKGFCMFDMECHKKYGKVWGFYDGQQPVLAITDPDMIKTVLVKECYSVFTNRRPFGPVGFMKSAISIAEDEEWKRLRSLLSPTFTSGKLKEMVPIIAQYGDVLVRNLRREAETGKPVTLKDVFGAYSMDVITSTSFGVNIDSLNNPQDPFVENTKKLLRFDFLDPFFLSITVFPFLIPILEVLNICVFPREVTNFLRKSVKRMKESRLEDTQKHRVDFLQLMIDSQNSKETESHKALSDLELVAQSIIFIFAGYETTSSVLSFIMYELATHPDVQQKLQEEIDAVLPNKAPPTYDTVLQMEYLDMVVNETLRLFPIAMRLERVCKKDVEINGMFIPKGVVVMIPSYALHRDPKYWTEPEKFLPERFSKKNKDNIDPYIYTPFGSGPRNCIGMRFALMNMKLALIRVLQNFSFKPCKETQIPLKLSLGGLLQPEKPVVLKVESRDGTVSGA

SMILES	inhibition (INH)
CCOC(=O)N1CCN(C(=O)[C@H](CCC(=O)O)NC(=O)c2cc(C(C)(C)C)nc(-c3ccccc3)n2)CC1	Not Active
CCOC(=O)N1CCN(C(=O)[C@H](CCC(=O)O)NC(=O)c2cc(NC(=O)c3ccccc3)nc(-c3ccccc3)n2)CC1	Not Active
CCCCOC(=O)N1CCN(C(=O)[C@H](CCC(=O)O)NC(=O)c2cc(N3CC[C@H](OC)C3)nc(-c3ccccc3)n2)CC1	Not Active

Biological target: T1, Cytochrome P450 3A4
Test: Inhibition of CYP3A4 in human liver microsomes assessed as reduction in testosterone 6beta-hydroxylation
Type: ADME
Conditions: not given

SMILES	inhibition (INH)
CCOC(=O)N1CCN(C(=O)[C@H](CCC(=O)O)NC(=O)c2cc(C(C)(C)C)nc(-c3ccccc3)n2)CC1	Not Active
CCOC(=O)N1CCN(C(=O)[C@H](CCC(=O)O)NC(=O)c2cc(NC(=O)c3ccccc3)nc(-c3ccccc3)n2)CC1	Not Active
CCCCOC(=O)N1CCN(C(=O)[C@H](CCC(=O)O)NC(=O)c2cc(N3CC[C@H](OC)C3)nc(-c3ccccc3)n2)CC1	Not Active

Biological target: Cytochrome P450 2D6 (Homo sapiens, UniProt P10635)
Test: Inhibition of CYP2D6 in human liver microsomes assessed as reduction in dextromethorphan-O demethylation
Type: ADME
Conditions: not given

Sequence of Cytochrome P450 2D6 (P10635 whole entry): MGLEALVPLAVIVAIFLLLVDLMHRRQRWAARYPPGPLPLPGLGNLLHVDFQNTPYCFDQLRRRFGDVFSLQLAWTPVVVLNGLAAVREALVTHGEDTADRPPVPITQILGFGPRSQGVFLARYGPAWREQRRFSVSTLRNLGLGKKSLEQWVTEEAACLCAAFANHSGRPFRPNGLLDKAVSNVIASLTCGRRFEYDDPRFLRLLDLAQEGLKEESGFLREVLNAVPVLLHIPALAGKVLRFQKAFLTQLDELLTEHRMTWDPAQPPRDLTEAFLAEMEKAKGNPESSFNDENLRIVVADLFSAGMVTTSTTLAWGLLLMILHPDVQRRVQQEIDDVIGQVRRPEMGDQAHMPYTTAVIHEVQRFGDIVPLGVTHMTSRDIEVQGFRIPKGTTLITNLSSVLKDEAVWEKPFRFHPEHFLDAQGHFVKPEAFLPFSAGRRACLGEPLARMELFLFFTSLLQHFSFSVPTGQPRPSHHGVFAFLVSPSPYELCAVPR

SMILES	inhibition (INH)
CCOC(=O)N1CCN(C(=O)[C@H](CCC(=O)O)NC(=O)c2cc(C(C)(C)C)nc(-c3ccccc3)n2)CC1	Not Active
CCOC(=O)N1CCN(C(=O)[C@H](CCC(=O)O)NC(=O)c2cc(NC(=O)c3ccccc3)nc(-c3ccccc3)n2)CC1	Not Active
CCCCOC(=O)N1CCN(C(=O)[C@H](CCC(=O)O)NC(=O)c2cc(N3CC[C@H](OC)C3)nc(-c3ccccc3)n2)CC1	Not Active

Biological target: Cytochrome P450 2C9 (Homo sapiens, UniProt P11712)
Test: Inhibition of CYP2C9 in human liver microsomes assessed as reduction in diclofenac 4'-hydroxylation
Type: ADME
Conditions: not given

Sequence of Cytochrome P450 2C9 (P11712 whole entry): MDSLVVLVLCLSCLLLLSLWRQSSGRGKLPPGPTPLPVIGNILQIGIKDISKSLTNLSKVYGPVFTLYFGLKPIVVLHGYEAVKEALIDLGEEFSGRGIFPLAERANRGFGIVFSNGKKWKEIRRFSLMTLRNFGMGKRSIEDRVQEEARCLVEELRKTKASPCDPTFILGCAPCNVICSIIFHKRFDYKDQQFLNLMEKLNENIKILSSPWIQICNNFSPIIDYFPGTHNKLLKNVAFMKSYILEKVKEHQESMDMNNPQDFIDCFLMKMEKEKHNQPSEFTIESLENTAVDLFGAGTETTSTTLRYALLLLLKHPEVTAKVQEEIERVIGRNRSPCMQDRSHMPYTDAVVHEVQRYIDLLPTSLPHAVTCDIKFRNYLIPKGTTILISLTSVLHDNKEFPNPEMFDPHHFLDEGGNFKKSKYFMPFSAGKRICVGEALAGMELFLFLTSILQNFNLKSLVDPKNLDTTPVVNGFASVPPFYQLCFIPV

SMILES	inhibition (INH)
CCOC(=O)N1CCN(C(=O)[C@H](CCC(=O)O)NC(=O)c2cc(C(C)(C)C)nc(-c3ccccc3)n2)CC1	Not Active
CCOC(=O)N1CCN(C(=O)[C@H](CCC(=O)O)NC(=O)c2cc(NC(=O)c3ccccc3)nc(-c3ccccc3)n2)CC1	Not Active
CCCCOC(=O)N1CCN(C(=O)[C@H](CCC(=O)O)NC(=O)c2cc(N3CC[C@H](OC)C3)nc(-c3ccccc3)n2)CC1	Not Active

Tested on: Liver microsome
Test: Metabolic stability assay in human liver microsomes assessed as parent drug disappearance at 1 uM after 20 mins by HPLC and mass spectrometry method
Type: ADME
Conditions: not given

SMILES	Stability
CCOC(=O)N1CCN(C(=O)[C@H](CCC(=O)O)NC(=O)c2cc(C(C)(C)C)nc(-c3ccccc3)n2)CC1	Stable
CCOC(=O)N1CCN(C(=O)[C@H](CCC(=O)O)NC(=O)c2cc(NC(=O)c3ccccc3)nc(-c3ccccc3)n2)CC1	Stable
CCCCOC(=O)N1CCN(C(=O)[C@H](CCC(=O)O)NC(=O)c2cc(N3CC[C@H](OC)C3)nc(-c3ccccc3)n2)CC1	Stable

Tested on: Liver microsome
Test: Metabolic stability assay in rat liver microsomes assessed as parent drug disappearance at 1 uM after 20 mins by HPLC and mass spectrometry method
Type: ADME
Conditions: not given

SMILES	Stability
CCOC(=O)N1CCN(C(=O)[C@H](CCC(=O)O)NC(=O)c2cc(C(C)(C)C)nc(-c3ccccc3)n2)CC1	Stable
CCOC(=O)N1CCN(C(=O)[C@H](CCC(=O)O)NC(=O)c2cc(NC(=O)c3ccccc3)nc(-c3ccccc3)n2)CC1	Stable
CCCCOC(=O)N1CCN(C(=O)[C@H](CCC(=O)O)NC(=O)c2cc(N3CC[C@H](OC)C3)nc(-c3ccccc3)n2)CC1	Stable

Biological target: Voltage-gated inwardly rectifying potassium channel KCNH2 (Homo sapiens, UniProt Q12809)
Test: Inhibition of human ERG expressed in HEK cells by patch-clamp assay
Type: cell-based
Conditions: hek293

Sequence of Voltage-gated inwardly rectifying potassium channel KCNH2 (Q12809 whole entry): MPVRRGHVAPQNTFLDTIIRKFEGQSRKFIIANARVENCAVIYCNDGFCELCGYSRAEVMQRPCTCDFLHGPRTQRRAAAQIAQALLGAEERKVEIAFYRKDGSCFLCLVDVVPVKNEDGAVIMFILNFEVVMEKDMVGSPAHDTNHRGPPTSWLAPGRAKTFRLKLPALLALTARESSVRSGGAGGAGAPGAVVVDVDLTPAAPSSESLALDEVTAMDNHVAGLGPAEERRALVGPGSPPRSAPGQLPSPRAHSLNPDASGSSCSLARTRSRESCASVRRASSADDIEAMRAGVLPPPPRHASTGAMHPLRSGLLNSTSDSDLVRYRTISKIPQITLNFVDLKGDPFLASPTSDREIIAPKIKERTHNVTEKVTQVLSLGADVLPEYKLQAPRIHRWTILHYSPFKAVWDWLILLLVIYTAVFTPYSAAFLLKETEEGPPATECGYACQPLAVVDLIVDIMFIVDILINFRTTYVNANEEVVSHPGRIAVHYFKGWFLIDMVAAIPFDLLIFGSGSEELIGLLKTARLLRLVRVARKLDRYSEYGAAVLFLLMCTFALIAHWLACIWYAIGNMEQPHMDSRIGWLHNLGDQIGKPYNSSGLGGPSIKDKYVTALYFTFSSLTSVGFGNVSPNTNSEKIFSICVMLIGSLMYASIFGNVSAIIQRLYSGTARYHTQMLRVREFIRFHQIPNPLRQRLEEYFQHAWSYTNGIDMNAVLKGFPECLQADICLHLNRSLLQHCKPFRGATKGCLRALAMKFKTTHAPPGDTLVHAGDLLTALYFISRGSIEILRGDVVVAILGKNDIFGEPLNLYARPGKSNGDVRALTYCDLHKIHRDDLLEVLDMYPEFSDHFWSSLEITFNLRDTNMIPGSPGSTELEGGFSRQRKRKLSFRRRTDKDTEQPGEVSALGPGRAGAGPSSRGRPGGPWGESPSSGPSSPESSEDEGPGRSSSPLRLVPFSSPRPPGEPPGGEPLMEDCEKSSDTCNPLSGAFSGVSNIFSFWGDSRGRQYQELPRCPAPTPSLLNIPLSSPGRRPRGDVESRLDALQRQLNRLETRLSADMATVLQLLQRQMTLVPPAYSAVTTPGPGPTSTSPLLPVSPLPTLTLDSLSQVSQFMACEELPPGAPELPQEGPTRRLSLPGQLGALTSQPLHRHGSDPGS

SMILES	inhibition (INH)
CCOC(=O)N1CCN(C(=O)[C@H](CCC(=O)O)NC(=O)c2cc(C(C)(C)C)nc(-c3ccccc3)n2)CC1	Not Active
CCOC(=O)N1CCN(C(=O)[C@H](CCC(=O)O)NC(=O)c2cc(NC(=O)c3ccccc3)nc(-c3ccccc3)n2)CC1	Not Active
CCCCOC(=O)N1CCN(C(=O)[C@H](CCC(=O)O)NC(=O)c2cc(N3CC[C@H](OC)C3)nc(-c3ccccc3)n2)CC1	Not Active

Tested on: not listed separately
Test: Clearance in Wistar rat at 1 mg/kg, iv
Type: ADME, organism-based
Parameters: dose 1 mg/kg, route intravenous
Conditions: in vivo
Procedure, shortened: (§2)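 Rats dosed by iv infusion at 1 mg/kg (n = 2) or orally at 10 mg/kg (n = 3); plasma levels measured, limit of quantification ca. 1 ng/mL.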

SMILES	clearance [mL/min/kg]
CCCCOC(=O)N1CCN(C(=O)[C@H](CCC(=O)O)NC(=O)c2cc(N3CC[C@H](OC)C3)nc(-c3ccccc3)n2)CC1	24

Tested on: not listed separately
Test: Volume of distribution at steady state in Wistar rat at 1 mg/kg, iv or 10 mg/kg, po
Type: ADME, organism-based
Conditions: in vivo, read-out: Vdss
Procedure, shortened: as §2

SMILES	Vd [L/kg]
CCCCOC(=O)N1CCN(C(=O)[C@H](CCC(=O)O)NC(=O)c2cc(N3CC[C@H](OC)C3)nc(-c3ccccc3)n2)CC1	0.5

Tested on: not listed separately
Test: Half life in Wistar rat at 1 mg/kg, iv or 10 mg/kg, po
Type: ADME, organism-based
Conditions: in vivo
Procedure, shortened: as §2

SMILES	half-life [h]
CCCCOC(=O)N1CCN(C(=O)[C@H](CCC(=O)O)NC(=O)c2cc(N3CC[C@H](OC)C3)nc(-c3ccccc3)n2)CC1	1.2

Tested on: not listed separately
Test: AUC in Wistar rat at 10 mg/kg, po
Type: ADME, organism-based, Plasma
Parameters: dose 10 mg/kg, route oral
Conditions: Wistar, plasma
Procedure, shortened: as §2

SMILES	AUC [µM·h]
CCCCOC(=O)N1CCN(C(=O)[C@H](CCC(=O)O)NC(=O)c2cc(N3CC[C@H](OC)C3)nc(-c3ccccc3)n2)CC1	1.17

Tested on: not listed separately
Test: Cmax in Wistar rat at 10 mg/kg, po
Type: ADME, organism-based
Parameters: dose 10 mg/kg, route oral
Conditions: Wistar, in vivo
Procedure, shortened: as §2

SMILES	Cmax [nM]
CCCCOC(=O)N1CCN(C(=O)[C@H](CCC(=O)O)NC(=O)c2cc(N3CC[C@H](OC)C3)nc(-c3ccccc3)n2)CC1	1690

Tested on: not listed separately
Test: Oral bioavailability in Wistar rat at 10 mg/kg
Type: ADME, organism-based
Conditions: Wistar, in vivo
Procedure, shortened: as §2

SMILES	bioavailability [%]
CCCCOC(=O)N1CCN(C(=O)[C@H](CCC(=O)O)NC(=O)c2cc(N3CC[C@H](OC)C3)nc(-c3ccccc3)n2)CC1	9

From ChEMBL document CHEMBL3351863, “Optimization of 2-phenyl-pyrimidine-4-carboxamides towards potent, orally bioavailable and selective P2Y(12) antagonists for inhibition of platelet aggregation” (Bioorg Med Chem Lett, 2014)
